{
  "source": "ChEMBL document CHEMBL4825692",
  "about": "“Benzofuranyl-2-imidazoles as imidazoline I2 receptor ligands for Alzheimer's disease” (Eur J Med Chem, 2021)",
  "key": {"[1]": {"experiment": "Hypothermic effect in CD-1 mouse assessed as reduction in body temperature at 50 mg/kg, ip measured up to 3 hrs by rectal thermometric method", "format": "ADME, organism-based", "settings": "in vivo; call rule not given here", "summary_of_the_method": "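Adult male and female CD-1 mice (n = 5 per group) given single i.p. doses (1, 5, 10, 20, 30, 50 mg/kg) or saline vehicle 2 ml/kg. Rectal temperature read with a digital probe before dosing and 1, 2 and 3 h after; change from basal value analysed by repeated measures ANOVA with Sidak's test.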"}, "[2]": {"experiment": "Stability in human plasma assessed as compound remaining after 2 hrs", "format": "ADME, cell-free", "settings": "read-out: Stabilty", "summary_of_the_method": "(§1)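 Pooled human plasma from healthy donors, sampled at 0, 1, 2 and 6 h, reported as percentage of parent remaining.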"}, "[3]": {"species_on_record": "Homo sapiens", "experiment": "Displacement of [3H]2-BFI from imidazoline I2 receptor in post-mortem human brain frontal cortex membrane assessed as occupancy at high affinity site measured after 45 mins by liquid scintillation counting spectrometry"}, "[4]": {"experiment": "Stability in human plasma assessed as compound remaining after 6 hrs", "format": "ADME, cell-free", "settings": "read-out: Stabilty", "summary_of_the_method": "as §1"}, "[5]": {"test_system": "CAPAN-1", "experiment": "Cytotoxicity against human CAPAN-1 cells at 100 uM by real time IncuCyte proliferation assay", "format": "cell-based", "settings": "capan-1, 100 µM", "summary_of_the_method": "(§2)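 Adherent lines (LN-229, Capan-1, HCT-116, NCI-H460) seeded at 500–1500 cells/well and treated after overnight attachment. Suspension lines (HL-60, K-562, Z-138, DND-41) seeded at 2500–5500 cells/well directly with compound. Highest concentration 100 μM; proliferation tracked by real-time IncuCyte imaging over 72 h at 37 °C.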"}, "[6]": {"target": "Cytochrome P450 3A4 (Homo sapiens, UniProt P08684)", "sequence (P08684 whole entry)": "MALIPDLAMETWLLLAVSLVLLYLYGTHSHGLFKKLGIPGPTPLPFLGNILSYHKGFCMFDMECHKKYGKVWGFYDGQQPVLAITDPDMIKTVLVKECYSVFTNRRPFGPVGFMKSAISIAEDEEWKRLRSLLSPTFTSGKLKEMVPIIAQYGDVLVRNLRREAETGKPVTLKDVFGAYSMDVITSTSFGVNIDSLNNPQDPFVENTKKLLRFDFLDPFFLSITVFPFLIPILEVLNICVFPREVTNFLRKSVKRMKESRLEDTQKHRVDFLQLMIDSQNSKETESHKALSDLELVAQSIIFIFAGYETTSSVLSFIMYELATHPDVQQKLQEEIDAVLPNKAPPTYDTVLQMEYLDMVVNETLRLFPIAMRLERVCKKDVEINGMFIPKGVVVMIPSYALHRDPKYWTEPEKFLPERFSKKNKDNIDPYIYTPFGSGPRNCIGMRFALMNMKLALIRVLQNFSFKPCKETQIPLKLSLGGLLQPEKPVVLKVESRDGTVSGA", "experiment": "Inhibition of CYP3A4 (unknown origin) using as DBF as substrate at 10 uM", "format": "ADME", "summary_of_the_method": "(§3)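 Recombinant human CYP1A2, CYP2C9, CYP2C19, CYP2D6 and CYP3A4 (7-BFC or DBF as probe) were tested with probe substances and fluorescent detection, with test compound at 10 μM.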"}, "[7]": {"experiment": "Displacement of [3H]clonidine from imidazoline I1 receptor low affinity site in rat hypothalamic membranes measured after 30 mins by liquid scintillation counting spectrometry", "format": "cell membranes, Hypothalamus, Membrane"}, "[8]": {"target": "T1, Cytochrome P450 1A2 (Homo sapiens, UniProt P05177)", "T1 sequence (P05177 whole entry)": "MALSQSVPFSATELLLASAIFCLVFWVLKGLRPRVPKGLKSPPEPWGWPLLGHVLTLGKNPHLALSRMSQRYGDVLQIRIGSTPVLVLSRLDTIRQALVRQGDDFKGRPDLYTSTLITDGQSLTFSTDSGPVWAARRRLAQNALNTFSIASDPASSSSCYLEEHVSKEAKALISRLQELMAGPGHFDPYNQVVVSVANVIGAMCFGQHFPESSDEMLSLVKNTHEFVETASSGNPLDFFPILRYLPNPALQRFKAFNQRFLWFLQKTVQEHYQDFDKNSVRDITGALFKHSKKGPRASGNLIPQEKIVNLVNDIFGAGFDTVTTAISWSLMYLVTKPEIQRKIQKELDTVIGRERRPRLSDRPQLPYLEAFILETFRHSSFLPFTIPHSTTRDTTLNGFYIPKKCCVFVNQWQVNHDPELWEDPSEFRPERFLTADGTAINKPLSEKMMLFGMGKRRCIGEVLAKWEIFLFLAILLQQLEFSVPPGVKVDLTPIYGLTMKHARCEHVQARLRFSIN", "experiment": "Inhibition of CYP1A2 (unknown origin) at 10 uM", "format": "ADME", "summary_of_the_method": "as §3"}, "[9]": {"experiment": "Plasma protein binding in mouse assessed as unbound fraction", "format": "ADME, cell-free"}, "[10]": {"target": "hERG (KCNH2) (Homo sapiens, UniProt Q12809)", "sequence (Q12809 whole entry)": "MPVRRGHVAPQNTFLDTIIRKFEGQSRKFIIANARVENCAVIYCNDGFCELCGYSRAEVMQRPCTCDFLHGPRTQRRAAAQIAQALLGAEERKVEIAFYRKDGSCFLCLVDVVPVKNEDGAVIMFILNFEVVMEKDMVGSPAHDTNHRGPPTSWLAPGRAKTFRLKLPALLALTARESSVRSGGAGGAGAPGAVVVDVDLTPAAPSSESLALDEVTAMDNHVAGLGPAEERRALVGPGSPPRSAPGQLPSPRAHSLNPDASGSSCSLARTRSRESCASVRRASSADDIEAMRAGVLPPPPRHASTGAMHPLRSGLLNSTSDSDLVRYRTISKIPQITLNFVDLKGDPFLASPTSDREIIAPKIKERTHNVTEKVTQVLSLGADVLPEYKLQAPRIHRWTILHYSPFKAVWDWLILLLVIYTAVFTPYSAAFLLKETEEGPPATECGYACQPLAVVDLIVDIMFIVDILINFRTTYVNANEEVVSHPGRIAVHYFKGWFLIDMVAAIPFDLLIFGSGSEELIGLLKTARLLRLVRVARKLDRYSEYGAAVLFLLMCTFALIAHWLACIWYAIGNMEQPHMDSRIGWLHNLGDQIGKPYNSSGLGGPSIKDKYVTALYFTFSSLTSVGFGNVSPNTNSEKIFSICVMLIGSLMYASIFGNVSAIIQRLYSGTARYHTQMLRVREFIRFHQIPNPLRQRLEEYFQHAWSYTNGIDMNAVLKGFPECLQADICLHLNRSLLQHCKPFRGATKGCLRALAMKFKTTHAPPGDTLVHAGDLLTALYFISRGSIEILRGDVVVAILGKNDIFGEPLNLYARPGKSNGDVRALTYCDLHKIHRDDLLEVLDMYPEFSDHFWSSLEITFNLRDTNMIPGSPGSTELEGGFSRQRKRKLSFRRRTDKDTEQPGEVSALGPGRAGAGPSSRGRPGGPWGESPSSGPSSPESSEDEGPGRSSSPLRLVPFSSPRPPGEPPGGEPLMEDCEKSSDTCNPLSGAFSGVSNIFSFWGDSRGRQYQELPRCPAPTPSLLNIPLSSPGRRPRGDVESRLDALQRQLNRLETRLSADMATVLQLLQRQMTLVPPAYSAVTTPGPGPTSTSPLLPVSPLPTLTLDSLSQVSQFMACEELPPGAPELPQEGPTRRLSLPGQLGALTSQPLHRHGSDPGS", "experiment": "Inhibition of human ERG at 10 uM"}, "[11]": {"test_system": "HCT-116", "experiment": "Cytotoxicity against human HCT-116 cells at 100 uM by real time IncuCyte proliferation assay", "format": "cell-based", "settings": "hct-116, 100 µM", "summary_of_the_method": "as §2"}, "[12]": {"experiment": "Stability in human plasma assessed as compound remaining after1 hrs", "format": "ADME, cell-free", "settings": "read-out: Stabilty", "summary_of_the_method": "as §1"}, "[13]": {"experiment": "AUC (0 to infinity) in CD-1 mouse at 10 mg/kg, po measured after 24 hrs by HPLC/UV-VS analysis", "format": "ADME, organism-based", "set-up": "route oral, time 24 hrs, dose 10 mg/kg", "settings": "in vivo", "summary_of_the_method": "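Male CD1 mice; plasma concentration of drug at 15 min to 24 h after a single oral 10 mg/kg dose, measured by HPLC with UV at 290 nm (calibration 0,025-5 μg/mL, peak area ratio). Non-compartmental analysis of mean concentration–time curves: AUC by trapezoidal rule, Cmax read directly from the mean curve.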"}, "[14]": {"experiment": "Solubility of compound at pH 4.61", "format": "physicochemical", "settings": "buffer", "summary_of_the_method": "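Solubility was measured at pH 1.13, 4.61 and 6.97, simulating gastric and intestinal fluids, and classed by European Pharmacopoeia terms.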"}, "[15]": {"experiment": "Stability in mouse plasma assessed as compound remaining after 6 hrs", "format": "ADME, cell-free", "settings": "read-out: Stabilty"}},
  "note": "pKi: −log10 of the molar value.",
  "data": [
    {"smiles": "Cl.c1ccc2oc(-c3ncc[nH]3)cc2c1", "values": [
      {"measurement": "Activity", "setting": "[1]", "value": "Toxic"},
      {"measurement": "remaining at 2 h", "setting": "[2]", "value": 77, "unit": "%"},
      {"measurement": "Activity", "setting": "[3]", "value": 34, "unit": "%"},
      {"measurement": "remaining at 6 h", "setting": "[4]", "value": 57, "unit": "%"},
      {"measurement": "Activity", "setting": "[5]", "value": "Non-Toxic"},
      {"measurement": "inhibition (INH)", "setting": "[6]", "value": "Not Active"},
      {"measurement": "pKi", "setting": "[7]", "value": 3.94},
      {"measurement": "inhibition (INH)", "setting": "[8]", "value": "Not Active"},
      {"measurement": "fraction unbound", "setting": "[9]", "value": 0.16},
      {"measurement": "inhibition at 10 µM", "setting": "[10]", "value": 4, "unit": "%"},
      {"measurement": "Activity", "setting": "[11]", "value": "Non-Toxic"},
      {"measurement": "remaining at 1 h", "setting": "[12]", "value": 83, "unit": "%"},
      {"measurement": "AUC(0-inf)", "setting": "[13]", "value": 2600, "unit": "ng·h/mL"},
      {"measurement": "solubility", "setting": "[14]", "value": "Soluble"},
      {"measurement": "remaining at 6 h", "setting": "[15]", "value": 100, "unit": "%"}
    ]}
  ]
}
